Source: ChEMBL document CHEMBL1138520, “Molecular and conformational determinants of pituitary adenylate cyclase-activating polypeptide (PACAP) for activation of the PAC1 receptor” (J Med Chem, 2009)
pIC50: −log10 of the molar value. Active and inactive are the calls of the source. No cut-off for these calls is given here.

Assays:
[1] = biological target: T1, Pituitary adenylate cyclase-activating polypeptide type I receptor (Homo sapiens, UniProt P41586); experiment: Agonist activity at human recombinant PAC1 receptor expressed in CHO cells assessed as PACAP38-induced calcium mobilization at 1 uM by FLIPR assay relative to PACAP38; assay type: functional, cell-based
Target sequence in this assay (P41586 21-468 limits assumed): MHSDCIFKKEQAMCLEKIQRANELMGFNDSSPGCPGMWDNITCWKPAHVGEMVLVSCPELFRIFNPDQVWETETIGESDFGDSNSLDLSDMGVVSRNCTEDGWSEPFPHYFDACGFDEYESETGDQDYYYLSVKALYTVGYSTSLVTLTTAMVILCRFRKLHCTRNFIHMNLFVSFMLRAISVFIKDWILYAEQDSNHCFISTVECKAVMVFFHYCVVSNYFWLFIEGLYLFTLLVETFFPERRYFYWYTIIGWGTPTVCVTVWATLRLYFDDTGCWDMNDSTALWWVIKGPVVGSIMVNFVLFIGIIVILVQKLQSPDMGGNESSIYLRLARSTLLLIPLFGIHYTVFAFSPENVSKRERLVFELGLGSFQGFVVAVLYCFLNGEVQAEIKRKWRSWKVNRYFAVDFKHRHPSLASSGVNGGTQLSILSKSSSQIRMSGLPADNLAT

[2] = biological target: T1, Pituitary adenylate cyclase-activating polypeptide type I receptor; experiment: Agonist activity at human recombinant PAC1 receptor expressed in CHO cells assessed as PACAP38-induced calcium mobilization at 1 uM by FLIPR assay; assay type: functional, cell-based
Target sequence in this assay (P41586 whole entry): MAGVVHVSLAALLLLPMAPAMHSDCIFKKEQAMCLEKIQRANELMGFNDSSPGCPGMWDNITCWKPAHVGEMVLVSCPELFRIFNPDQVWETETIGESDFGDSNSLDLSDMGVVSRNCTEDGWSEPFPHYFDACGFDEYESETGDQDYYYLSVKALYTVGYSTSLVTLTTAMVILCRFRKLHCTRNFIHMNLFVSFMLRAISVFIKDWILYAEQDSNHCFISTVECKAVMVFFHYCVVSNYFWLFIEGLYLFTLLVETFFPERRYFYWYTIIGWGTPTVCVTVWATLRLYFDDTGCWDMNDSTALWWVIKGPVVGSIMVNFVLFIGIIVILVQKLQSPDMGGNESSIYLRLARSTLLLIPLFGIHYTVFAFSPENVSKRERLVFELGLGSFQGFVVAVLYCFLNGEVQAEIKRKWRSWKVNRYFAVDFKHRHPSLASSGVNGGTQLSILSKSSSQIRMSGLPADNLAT

[3] = biological target: T1, Pituitary adenylate cyclase-activating polypeptide type I receptor; experiment: Antagonist activity at human recombinant PAC1 receptor expressed in CHO cells assessed as reduction in PACAP38-induced calcium mobilization at 10 uM by FLIPR assay; assay type: functional, cell-based
Procedure, shortened: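 Fluo-4-loaded CHO cells stably expressing human PAC1 were exposed for 15 min to 10^-5 M peptide before reading. They were then challenged with 10^-6 M PACAP38, and the reduction in fluorescence calcium response was recorded (ex 480/em 525 nm, 150 s).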
Target sequence in this assay (P41586 21-468 limits assumed): as the sequence (P41586 21-468 limits assumed) above

[4] = biological target: T1, Pituitary adenylate cyclase-activating polypeptide type I receptor; experiment: Displacement of [125I]Ac-PACAP27 from human recombinant PAC1 receptor expressed in CHO cells by gamma- counter; assay type: cell-based
Target sequence in this assay (P41586 whole entry): as the sequence (P41586 whole entry) above

Emax [1]: inactive
EC50 [2]: Not Active
Activity [3]: inactive
pIC50 [4]: 6.51
Structure (SMILES): CC[C@H](C)[C@H](NC(=O)CN(C)C(=O)[C@H](CC(=O)O)NC(=O)[C@H](CO)NC(=O)[C@@H](N)Cc1cnc[nH]1)C(=O)N[C@@H](Cc1ccccc1)C(=O)N[C@H](C(=O)N[C@@H](CC(=O)O)C(=O)N[C@@H](CO)C(=O)N[C@@H](Cc1ccc(O)cc1)C(=O)N[C@@H](CO)C(=O)N[C@@H](CCCNC(=N)N)C(=O)N[C@@H](Cc1ccc(O)cc1)C(=O)N[C@@H](CCCNC(=N)N)C(=O)N[C@@H](CCCCN)C(=O)N[C@@H](CCC(N)=O)C(=O)N[C@@H](CCSC)C(=O)N[C@@H](C)C(=O)N[C@H](C(=O)N[C@@H](CCCCN)C(=O)N[C@@H](CCCCN)C(=O)N[C@@H](Cc1ccc(O)cc1)C(=O)N[C@@H](CC(C)C)C(=O)N[C@@H](C)C(=O)N[C@@H](C)C(=O)N[C@H](C(=O)N[C@@H](CC(C)C)C(N)=O)C(C)C)C(C)C)[C@@H](C)O
